VLA-4 inh: inhibition in a human VLA-4 binding assay | VLA-4 expressing cells, ligand binding flow cytometry | inhibition, % (about 7 µM as worked out from the volumes in the protocol) | 0.2% of 330,000 active; in the data active = inhibition above about 50%
Target sequence (P13612 whole entry, looked up): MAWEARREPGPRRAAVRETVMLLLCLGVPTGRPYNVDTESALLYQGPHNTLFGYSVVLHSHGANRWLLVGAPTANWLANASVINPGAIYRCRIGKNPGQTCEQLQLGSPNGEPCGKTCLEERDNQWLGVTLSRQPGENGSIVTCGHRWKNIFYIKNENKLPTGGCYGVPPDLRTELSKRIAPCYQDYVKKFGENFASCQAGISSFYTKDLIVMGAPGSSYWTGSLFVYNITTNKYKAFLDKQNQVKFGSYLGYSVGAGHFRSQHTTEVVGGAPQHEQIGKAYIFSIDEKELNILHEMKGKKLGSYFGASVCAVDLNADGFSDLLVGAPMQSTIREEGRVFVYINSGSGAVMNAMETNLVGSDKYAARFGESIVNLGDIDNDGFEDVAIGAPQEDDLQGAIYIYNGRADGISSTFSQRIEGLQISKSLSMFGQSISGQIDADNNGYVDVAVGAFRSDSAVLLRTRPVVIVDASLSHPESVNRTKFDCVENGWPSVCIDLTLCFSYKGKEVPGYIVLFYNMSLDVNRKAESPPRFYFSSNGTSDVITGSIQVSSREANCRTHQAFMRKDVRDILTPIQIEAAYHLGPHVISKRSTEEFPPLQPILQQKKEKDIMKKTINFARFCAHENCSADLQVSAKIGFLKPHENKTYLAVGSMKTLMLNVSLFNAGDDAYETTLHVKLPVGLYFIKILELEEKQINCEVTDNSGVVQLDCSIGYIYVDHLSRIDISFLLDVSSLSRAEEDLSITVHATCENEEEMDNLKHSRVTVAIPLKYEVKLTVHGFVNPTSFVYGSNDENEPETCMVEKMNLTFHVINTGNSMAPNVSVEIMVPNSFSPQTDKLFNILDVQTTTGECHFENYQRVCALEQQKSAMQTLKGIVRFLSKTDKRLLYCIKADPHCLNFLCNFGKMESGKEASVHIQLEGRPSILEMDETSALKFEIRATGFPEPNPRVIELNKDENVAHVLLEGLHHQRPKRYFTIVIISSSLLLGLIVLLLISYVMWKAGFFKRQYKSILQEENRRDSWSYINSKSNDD
SENP1 inh: inhibitors of human SENP1 SUMO protease catalytic domain | Q9P0U3 | recombinant SENP1 catalytic domain, CyPet-SUMO1-YPet FRET cleavage | inhibition, % at 10 µM | 0.21% of 360,000 active;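 active = inhibition at least 30% at 10 µM, raw YFP signal under a set limit, fluorescence ratio 0.5 to 1.5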;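 note: 0% = enzyme with DMSO and 100% = no enzyme wells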
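Assay system: hSENP1 catalytic domain, recombinant. Amount: SENP1 enzyme, 20 pM final. Schedule: 50 min reaction, RT, dark. Technique: FRET, CFP and YFP emission. Control set: no-enzyme wells low, DMSO-plus-enzyme wells high control.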
Platelet DG rel: modulates dense granule release in human platelets. human platelet-rich plasma, SFLLRN dense granule ATP release, luminescence. inhibition, %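 (compounds screened at 7.5 µM in platelet-rich plasma)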. 0.22% of 300,000 active;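 active = mean replicate score, as percent of positive control, at or above 50; inconclusive = mean below 50 but at least one replicate at or above 50; inactive = mean and every replicate below 50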
Myeloid diff MLP: promotes myeloid progenitor differentiation. ER-HoxA9 myeloid progenitors, lysozyme-GFP differentiation, flow cytometry. calls only at 10 µM. 1% of 360,000 active;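 active = normalized GFP-positive differentiation at or above the plate's own cutoff, the solvent-only control mean plus 3 SD; inconclusive = no clear call, values can overlap the other calls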;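 note: cells exposed to compound for four days before flow analysis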
The depositor's hits bear a star; i = inactive; ? = inconclusive; . = no result given; + = active, no number. Most compounds without a hit are left out; they make up all but 1.5% or so of the library.

SMILES	VLA-4 inh	SENP1 inh	Platelet DG rel	Myeloid diff MLP
Cc1ccc(S(=O)(=O)N2C[C@H]3C(=O)C[C@@H](c4ccccc4)N(S(=O)(=O)c4ccc(C)cc4)[C@H]3C[C@H]2c2cccc(Cl)c2)cc1	.	0	.	+
CC[C@]12c3[nH]c4cc(CCC(=O)N(C)C)ccc4c3CCN1C(=O)[C@@H](CC(=O)NCCc1ccccn1)C[C@@H]2C(=O)N1CCN(C(=O)c2ccco2)CC1	.	0	.	+
COc1ccc(S(=O)(=O)c2c(N)n(Cc3ccco3)c3nc4ccccc4nc23)cc1	-11	-23	0	+
CC(C)c1ccc(C(=O)Nc2ccc(N3CCOCC3)cc2)cc1	25	0	4	+
COc1cc(C(=S)N2CCOCC2)cc(OC)c1OS(=O)(=O)c1ccc(C)cc1	4	2	0	i
Cc1cccc2sc(NC(=O)Cn3cccc3)nc12	37	3	6	+
O=S(=O)(c1ccccc1)c1ncc(C(F)(F)F)cc1Cl	.	2	0	?
CCN(CC)c1cc(C)c2cc(NC(=O)c3ccccc3OC)ccc2n1	7	-8	-1	+
O=C(NCc1cc(C(F)(F)F)ccc1Cl)c1cccc2c1C(=O)c1ccc(N3CCC(N4CCCCC4)CC3)cc1S2(=O)=O	.	-29	.	+
C=CCNC(=O)NC(=O)COC(=O)[C@H](C)NS(=O)(=O)c1c(C)c(C)cc(C)c1C	-1	-2	25	i
Cc1cc(N2CCN(C)CC2)ccc1NC(=O)c1ccc(-c2ccc(Cl)cc2)o1	1	-4	6	+
CN1C(=O)/C(=C/c2cn(CC(=O)NCc3ccco3)c3ccccc23)NC1=S	-13	.	0	.
COc1cccc2c1C(=O)c1c(O)c3c(c(O)c1C2=O)C[C@@](O)(C(=O)CO)C[C@@H]3OC1CC(N)C(O)C(C)O1 (stereo not given in full)	.	97	.	.
CCNC(=S)Nc1ccc(Cc2nc3ccccc3[nH]2)cc1	-5	3	2	i
CN(C)c1ccc(/C=N/NC(=O)c2ccn(C)n2)cc1	2	-6	1	i
Cc1ccc(NC(=S)N/N=C2\CCCCC2C)cc1 (stereo not given)	10	0	10	+
Cc1cc2c3c(c1)C(C)CC(C)(C)N3C(=O)C2=C(C#N)C#N (stereo not given)	3	-2	24	i
COc1cccc2c1C(=O)c1c(O)c3c(c(O)c1C2=O)C[C@@](O)(C(=O)CO)C[C@@H]3O[C@H]1C[C@H](N)[C@H](O)[C@H](C)O1	-173	97*	4	?
C[C@H](NC(=O)[C@@H]1CCCN1C(=O)OC(C)(C)C)c1ccccc1	.	-2	.	i
COCCOCC(=O)Nc1ccc(S(=O)(=O)Nc2cc(C)nc(C)n2)cc1	15	0	-2	+
NC(=O)c1ccccc1N/C=C/C(=O)c1ccc(F)cc1	.	-69	39	i
O=C(NCCc1ccc(F)cc1)c1cccc2c1C(=O)c1ccc(N3CCC(Cc4ccccc4)CC3)cc1S2(=O)=O	-471	-22	.	+
Cc1ccccc1N1C(N)=NC(N)=NC1(C)C	25	.	11	+
CC(C)(C)NC(=O)COc1ccc(CNCc2cccnc2)cc1	4	1	-2	i
COc1ccc2cc(-c3ccn[nH]3)ccc2c1	-10	0	12	+
SMILES	VLA-4 inh	SENP1 inh	Platelet DG rel	Myeloid diff MLP
O=C(N/N=C/c1ccncc1)c1ccc(COc2cccc3cccnc23)cc1	7	-2	1	i
CCC(C)OC(=O)C1=C(C)OC23OC(N)=C(C#N)C12C(=O)c1ccccc13 (stereo not given)	-2	8	50*	i
Cc1cc(C(=O)N/N=C\c2cc(C(C)(C)C)ccc2O)n[nH]1	-13	-1	-5	+
CN(C)c1cc[n+](CC(=O)c2cccs2)cc1	-5	0	0	+
Cc1[nH]c2c(C)cccc2c1CCNC(=O)c1ccc2c(c1[N+](=O)[O-])C(=O)c1ccccc1C2=O	-4	1	2	i
CCc1ccc(/C=N/NC(=O)c2nnn(-c3nonc3N)c2CN2CCOCC2)cc1	12	2	50*	i
Cn1c(C(=O)N2CCN(c3ccc(F)cc3)CC2)cc2ccccc21	13	2	-5	i
NC(=O)C1(N2CCCCC2)CCN(C(=O)Nc2ccccc2C(F)(F)F)CC1	4	.	53*	.
COc1ccc(-c2cc(=O)oc3c(C)c(OC(C)C(C)=O)ccc23)cc1 (stereo not given)	9	0	-10	+
O=C(O)c1ccc(CNC(=O)C2CCCN2C(=O)OCc2ccccc2)cc1 (stereo not given)	-3	0	1	i
O=C(N/N=C/c1ccco1)c1ccccc1OCc1ccc(Br)cc1	5	-6	0	+
COC(=O)c1ccc(CNC(=O)CN(CCC(C)C)S(=O)(=O)c2ccc3c(c2)OCCO3)cc1	6	1	1	i
CC[n+]1c(/C=C2/C=C(C)CC(C)(C)C2)sc2ccc(OC)cc21	-174	-32	3	+
COc1cc(OC)cc(C(=O)N2CCC(n3c(C)nc4cc(F)ccc43)CC2)c1	11	-4	-4	+

Screens deposited in PubChem by several laboratories.
